Assay results reported in ChEMBL document CHEMBL1833877, “Antinociceptive properties of bergenin” (J Nat Prod, 2011).
Activity calls are given as the source filed them. The calls are words filed in the database; no cut-off is given here.

Tests used:
Mus musculus [1] = assay: Neurotoxicity in mouse assessed as effect on motor coordination by measuring reduced latency at 10 mg/kg, ip after 40 mins by rotarod test; format: toxicity, organism-based; design: dose 10 mg/kg, route intraperitoneal; settings: in vivo
Summary of the method: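 Rotarod: a 3 cm bar split into five compartments, turning at a constant 5 rpm. Male mice were placed on the rod 40 min after ip dosing (vehicle 2% DMSO in saline), and time on the rod was recorded up to 120 s. Result is mean time per group; n = 6, one-way ANOVA with Tukey's test.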

Mus musculus [2] = assay: Neurotoxicity in mouse assessed as effect on motor coordination at 10 mg/kg, ip after 40 mins by open field test; format: toxicity, organism-based; design: dose 10 mg/kg, route intraperitoneal; settings: in vivo
Summary of the method: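 Male mice were dosed ip (vehicle 2% DMSO in saline). 40 min later each was placed alone in a 40 × 60 × 50 cm wooden box with the floor divided into 12 squares. Squares crossed with all four paws were counted over 3 min. n = 6 mice per group, means ± SEM, one-way ANOVA with Tukey's test.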

Mus musculus [3] = assay: Antinociceptive activity against Freund's complete adjuvant-induced paw inflammation in mouse assessed as reduction in paw edema at 2 mg/kg, ip administered 40 mins before CFA challenge measured after 6 hrs; format: functional, organism-based; design: dose 2 mg/kg
Summary of the method: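 CFA (20 μL, 1 mg/mL heat-killed M. tuberculosis) was injected sc into the right hind plantar surface. Treatment was ip in 2% DMSO/saline 40 min before. Paw volume was read by plethysmometer before and after CFA, and edema taken as the volume difference (mm3/paw). n = 6 mice/group, means ± SEM, two-way ANOVA with Bonferroni.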

Mus musculus [4] = assay: Inhibition of IL1-beta production in Freund's complete adjuvant-induced mouse at 2 mg/kg, ip administered 40 mins before CFA challenge measured after 2 hrs by ELISA; format: functional, organism-based; design: dose 2 mg/kg
Summary of the method: (§1)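 CFA was given intraplantar, with ip dosing (2% DMSO/saline vehicle) 40 min earlier. At 2 h, paw skin was taken under terminal halothane anesthesia. Tissue was extracted (100 mg/mL PBS with 0.4 M NaCl, 0.05% Tween 20 and protease inhibitors) and centrifuged at 3000g for 10 min. Supernatant was assayed by mouse ELISA, in pg/mL. n = 6/group.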

Mus musculus [5] = assay: Inhibition of TNF-alpha production in Freund's complete adjuvant-induced mouse at 2 mg/kg, ip administered 40 mins before CFA challenge measured after 2 hrs by ELISA; format: functional, organism-based; design: dose 2 mg/kg; summary of the method: as §1

Compound	Activity (Mus musculus [1])	Activity (Mus musculus [2])	Activity (Mus musculus [3])	inhibition (Mus musculus [4])	inhibition (Mus musculus [5])
CN1C(=O)CN=C(c2ccccc2)c2cc(Cl)ccc21 [DIAZEPAM]	Toxic	Toxic	–	–	–
C[C@@H]1C[C@H]2[C@@H]3CCC4=CC(=O)C=C[C@]4(C)[C@@]3(F)[C@@H](O)C[C@]2(C)[C@@]1(O)C(=O)CO	–	–	inactive	Active	Active
